In ChEMBL document CHEMBL4007450, “Development of 1,2,4-Oxadiazoles as Potent and Selective Inhibitors of the Human Deacetylase Sirtuin 2: Structure-Activity Relationship, X-ray Crystal Structure, and Anticancer Activity” (J Med Chem, 2017):
Calls of active or inactive are those of the source. The rule behind the calls is not given here.

Columns and labels:
U-937 [1] = experiment: Cell cycle arrest in human U937 cells assessed as accumulation at G2/M phase at 25 uM after 48 hrs by propidium iodide staining-based FACS analysis; type: functional
[2] = target: T1, NAD-dependent protein deacetylase sirtuin-3, mitochondrial (Homo sapiens) (UniProt Q9NTG7); experiment: Inhibition of human SIRT3 (114 to 380 residues) activity expressed in Escherichia coli using AceCS2 peptide as substrate up to 100 uM after 45 mins in presence of NAD+ by pNCA/GDH-based microplate spectrophotometric analysis
T1 sequence (whole entry): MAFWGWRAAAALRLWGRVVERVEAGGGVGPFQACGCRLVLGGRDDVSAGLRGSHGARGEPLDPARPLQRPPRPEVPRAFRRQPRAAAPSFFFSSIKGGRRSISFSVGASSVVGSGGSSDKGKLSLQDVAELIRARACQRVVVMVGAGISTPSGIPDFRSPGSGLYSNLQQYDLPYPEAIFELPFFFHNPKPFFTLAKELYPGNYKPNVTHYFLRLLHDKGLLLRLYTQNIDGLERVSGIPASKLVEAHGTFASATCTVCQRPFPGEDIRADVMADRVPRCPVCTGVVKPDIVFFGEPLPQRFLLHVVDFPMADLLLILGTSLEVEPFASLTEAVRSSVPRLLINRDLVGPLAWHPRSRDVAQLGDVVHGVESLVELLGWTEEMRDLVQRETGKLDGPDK
Procedure, shortened: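 Same pNCA/GDH-coupled 340 nm NADPH read-out as the Sirt2 assay, using 20 mM Na-phosphate pH 7.8 with 3% DMSO at 20 °C for 45 min. Sirt3 (114-380) was used at 5 µM with AceCS2 peptide TRSGacKVMR as substrate. Inhibitors were tested up to 100 µM.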

[3] = target: T2, NAD-dependent protein deacetylase sirtuin-2 (Homo sapiens) (UniProt Q8IXJ6); experiment: Inhibition of human N-terminal His6-SUMO-tagged SIRT2 catalytic domain (43 to 356 residues) deacetylase activity expressed in Escherichia coli using alpha-tubulin-acetylLys40 peptide as substrate at 100 uM after 45 mins in presence of NAD+ by pNCA/GDH-based microplate spectrophotometric analysis
T2 sequence (whole entry): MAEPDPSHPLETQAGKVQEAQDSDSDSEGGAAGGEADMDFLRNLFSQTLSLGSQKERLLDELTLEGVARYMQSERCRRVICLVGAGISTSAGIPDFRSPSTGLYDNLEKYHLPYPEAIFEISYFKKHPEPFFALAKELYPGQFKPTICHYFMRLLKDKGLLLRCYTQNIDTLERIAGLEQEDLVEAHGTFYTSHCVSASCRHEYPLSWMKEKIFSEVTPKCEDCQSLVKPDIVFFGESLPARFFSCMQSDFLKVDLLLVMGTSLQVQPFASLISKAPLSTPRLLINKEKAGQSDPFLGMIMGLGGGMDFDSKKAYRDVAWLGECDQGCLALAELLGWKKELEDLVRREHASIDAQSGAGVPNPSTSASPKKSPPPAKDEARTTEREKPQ
Procedure, shortened: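 Continuous coupled assay: Sirt2 product nicotinamide is converted by pNCA/GDH, and NADPH oxidation is read at 340 nm. Compounds were tested at 10 and 100 μM. Background was taken without peptide or NAD+.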

[4] = target: T3, NAD-dependent protein deacetylase sirtuin-1 (Homo sapiens) (UniProt Q96EB6); experiment: Inhibition of human full length SIRT1 activity expressed in Escherichia coli using p53 peptide as substrate up to 100 uM after 45 mins in presence of NAD+ by pNCA/GDH-based microplate spectrophotometric analysis
T3 sequence (whole entry): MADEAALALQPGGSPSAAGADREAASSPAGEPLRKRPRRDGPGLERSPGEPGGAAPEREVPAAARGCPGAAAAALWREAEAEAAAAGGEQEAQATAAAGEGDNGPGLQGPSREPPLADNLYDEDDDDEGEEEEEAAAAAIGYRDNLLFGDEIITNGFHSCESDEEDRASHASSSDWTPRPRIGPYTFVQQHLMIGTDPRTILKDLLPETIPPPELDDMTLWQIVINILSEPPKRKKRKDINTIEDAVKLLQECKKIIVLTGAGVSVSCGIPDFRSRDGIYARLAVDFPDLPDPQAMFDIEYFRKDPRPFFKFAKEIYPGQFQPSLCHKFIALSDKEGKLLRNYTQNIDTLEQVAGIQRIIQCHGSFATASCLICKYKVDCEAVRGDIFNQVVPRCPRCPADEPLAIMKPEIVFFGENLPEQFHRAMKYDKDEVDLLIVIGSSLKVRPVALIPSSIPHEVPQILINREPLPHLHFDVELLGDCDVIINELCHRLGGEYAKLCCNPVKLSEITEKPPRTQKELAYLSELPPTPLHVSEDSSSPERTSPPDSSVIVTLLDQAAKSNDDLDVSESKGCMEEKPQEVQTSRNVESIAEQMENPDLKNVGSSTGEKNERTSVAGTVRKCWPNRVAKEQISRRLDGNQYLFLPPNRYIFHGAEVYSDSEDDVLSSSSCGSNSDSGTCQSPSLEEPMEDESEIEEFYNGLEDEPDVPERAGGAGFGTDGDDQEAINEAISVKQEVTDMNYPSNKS
Procedure, shortened: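 Full-length Sirt1 at 2 µM with p53 peptide RHKacKLMFK as substrate. Activity was measured in the same coupled pNCA/GDH mix as for Sirt2 (α-ketoglutarate, NADPH, Na-phosphate pH 7.8, 3% DMSO), following NADPH oxidation at 340 nm at 20 °C for 45 min. Compounds were tested up to 100 µM.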

[5] = target: NAD-dependent protein deacylase sirtuin-5, mitochondrial (Homo sapiens) (UniProt Q9NXA8); experiment: Inhibition of human SIRT5 (34 to 302 residues) deacetylase activity expressed in Escherichia coli using Prx1 peptide as substrate up to 100 uM after 45 mins in presence of NAD+ by pNCA/GDH-based microplate spectrophotometric analysis
NAD-dependent protein deacylase sirtuin-5, mitochondrial (Homo sapiens), sequence (Q9NXA8 37-310 limits assumed): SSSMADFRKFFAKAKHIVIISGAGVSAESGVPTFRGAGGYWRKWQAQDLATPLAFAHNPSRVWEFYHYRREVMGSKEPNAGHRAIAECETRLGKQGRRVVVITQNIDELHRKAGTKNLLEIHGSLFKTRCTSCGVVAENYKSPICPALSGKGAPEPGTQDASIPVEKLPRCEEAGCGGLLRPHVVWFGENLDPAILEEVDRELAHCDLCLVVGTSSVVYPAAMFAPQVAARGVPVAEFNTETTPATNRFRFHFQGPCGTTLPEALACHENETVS

U-937 [6] = experiment: Effect on cell cycle arrest in human U937 cells at 25 uM after 48 hrs by propidium iodide staining-based FACS analysis; type: functional
U-937 [7] = experiment: Induction of apoptosis in human U937 cells assessed as pre-G1 accumulation at 5 to 50 uM after 48 hrs by propidium iodide staining-based FACS analysis; type: functional, cell-based
Procedure, shortened: (§1)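 Leukemia cells (U937, NB4, HL-60, K562) were grown in RPMI-1640 with 10% FBS, 2 mM L-glutamine and antibiotics, then treated for 48 h at 5, 10, 25 and 50 μM. 2.5×10^5 cells were stained 30 min in the dark in hypotonic PI buffer (0.1% Triton X-100, 0.1% citrate, 50 µg/mL PI, RNase A). Apoptosis was scored as pre-G1 content by flow cytometry. Duplicates, mean ± SD.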

NB-4 = experiment: Induction of apoptosis in human NB4 cells assessed as pre-G1 accumulation at 5 to 50 uM after 48 hrs by propidium iodide staining-based FACS analysis; type: functional, cell-based; procedure, shortened: as §1
K562 = experiment: Induction of apoptosis in human K562 cells assessed as pre-G1 accumulation at 5 to 50 uM after 48 hrs by propidium iodide staining-based FACS analysis; type: functional, cell-based; procedure, shortened: as §1
HL-60 = experiment: Induction of apoptosis in human HL60 cells assessed as pre-G1 accumulation at 5 to 50 uM after 48 hrs by propidium iodide staining-based FACS analysis; type: functional, cell-based; procedure, shortened: as §1
MDA-MB-231 = experiment: Induction of apoptosis in human MDA-MB-231 cells assessed as pre-G1 accumulation at 5 to 50 uM after 48 hrs by propidium iodide staining-based FACS analysis; type: functional, cell-based
Procedure, shortened: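 MDA-MB-231 breast cancer cells were grown in DMEM with 10% FBS, 2 mM L-glutamine and antibiotics, then exposed for 48 h at 5, 10, 25 or 50 μM. 2.5×10^5 cells were stained in hypotonic buffer with 50 µg/mL PI, 0.1% Triton X-100, 0.1% citrate and RNase A for 30 min in the dark. Pre-G1 fraction was measured by flow cytometry. Biological duplicates, mean ± SD.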

[8] = target: T4, NAD-dependent protein deacetylase sirtuin-2 (Homo sapiens, UniProt Q8IXJ6)
T4 sequence (Q8IXJ6 whole entry): T2 sequence (whole entry)

[9] = target: NAD-dependent protein deacylase sirtuin-5, mitochondrial (Homo sapiens) (UniProt Q9NXA8); experiment: Inhibition of human SIRT5 (34 to 302 residues) desuccinylase activity expressed in Escherichia coli using peptide as substrate up to 100 uM after 45 mins in presence of NAD+ by pNCA/GDH-based microplate spectrophotometric analysis

Clc1ccccc1-c1noc(CCCBr)n1 was tested, and the Activity (U-937 [1]) was “Active”.
With Clc1ccc(-c2noc(CCCBr)n2)cc1 the inhibition [2] was “inactive”, the inhibition [3] was “Active” and the inhibition [4] was “inactive”. For the same compound, the inhibition [5] was “inactive”, the Activity (U-937 [6]) was “inactive” and the Activity (U-937 [7]) was “inactive”. The Activity (NB-4) was “inactive”, the Activity (K562) was “inactive” and the Activity (HL-60) was “inactive”. For the same compound, the Activity (MDA-MB-231) was “inactive”, the IC50 [8] was 2.5 µM and the inhibition [9] was “inactive”.
For BrCCCc1nc(-c2ccccc2Br)no1, the Activity (U-937 [1]) was “Active”.
For ClCCCc1nc(-c2ccc(Br)cc2)no1, the inhibition [2] was “inactive”, the inhibition [4] was “inactive” and the inhibition [5] was “inactive”. For the same compound, the Activity (U-937 [6]) was “inactive”, the IC50 [8] was 3.6 µM and the inhibition [9] was “inactive”.
